Screening data as filed in PubChem.
Compounds with a hit are over-represented: about 2.5% of the library has one in this group of screens.
CTSL1 counter: blocks F. hepatica cathepsin L1 in PFM18AAP counter-screen | inhibition, % at 5.96 µM | recombinant F. hepatica cathepsin L1, Z-Leu-Arg-MCA fluorescence | AID 1906 | 300,000 compounds, 0.49% hits;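 active = inhibition above the mean of all tested compounds plus 3 SD, set per screening campaign, cut at about 17% in these data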;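 also: 0% = plate median of test compound wells and 100% = 1 µM Z-Phe-Ala-diazomethylketone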
PAD4 FP inh: PAD4 (human) enzyme inhibition. Q9UM07. recombinant PAD4, RCA probe fluorescence polarization. inhibition, % at 6.36 µM. 330,000 compounds, 0.41% hits;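 active = percent inhibition above a cutoff equal to the mean of all tested compounds plus 3 SD, cut at about 15% in these data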;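 also: 0% = PAD4 with RCA probe and DMSO and 100% = probe without PAD4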
Target sequence (Q9UM07 whole entry, looked up): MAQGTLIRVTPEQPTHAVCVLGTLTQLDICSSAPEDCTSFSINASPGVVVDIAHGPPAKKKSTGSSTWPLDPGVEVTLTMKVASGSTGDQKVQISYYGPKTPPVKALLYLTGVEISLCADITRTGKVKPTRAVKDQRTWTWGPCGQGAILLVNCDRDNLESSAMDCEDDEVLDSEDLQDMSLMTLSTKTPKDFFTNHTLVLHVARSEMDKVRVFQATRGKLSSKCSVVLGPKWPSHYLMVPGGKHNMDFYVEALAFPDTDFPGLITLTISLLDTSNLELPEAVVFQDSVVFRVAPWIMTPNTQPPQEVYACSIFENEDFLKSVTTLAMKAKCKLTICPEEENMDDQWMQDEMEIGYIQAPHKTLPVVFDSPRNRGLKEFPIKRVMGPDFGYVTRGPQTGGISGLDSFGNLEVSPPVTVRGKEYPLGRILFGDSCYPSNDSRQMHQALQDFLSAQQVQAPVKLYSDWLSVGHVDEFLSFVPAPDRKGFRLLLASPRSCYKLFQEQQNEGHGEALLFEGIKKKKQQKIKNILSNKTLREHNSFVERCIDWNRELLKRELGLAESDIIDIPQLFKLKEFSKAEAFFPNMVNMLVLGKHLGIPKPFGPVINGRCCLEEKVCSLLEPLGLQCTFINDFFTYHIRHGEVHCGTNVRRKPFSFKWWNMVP
PRMT1 FP inh: inhibitors of human PRMT1; Q99873; recombinant PRMT1, activity-based probe fluorescence polarization; inhibition, % at 2.79 µM; 370,000 compounds, 1.3% hits;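 active = inhibition above about 21% made by adding two undisclosed values, limit read from the data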
GSTO1 inh: GSTO1 inhibition, counter-screen for RBBP9 inhibitors | P78417 | recombinant GSTO1, activity-based probe fluorescence polarization | inhibition, % at 5.96 µM | 300,000 compounds, 1.1% hits;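 active = inhibition above the campaign mean inhibition plus 3 SD, cut at about 35% in these data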;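 also: 0% = GSTO1-1 with DMSO and 100% = wells lacking GSTO1-1 enzyme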
TDP2 absorb: TDP2 (human) inhibition, absorbance primary screen | O95551 | 370,000 compounds, 0.34% hits | AID 720702 | inhibition, % at 12.8 µM | recombinant TDP2, T5PNP hydrolysis, p-nitrophenol absorbance 415 nm;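 active = inhibition above the mean of all tested compounds plus 3 SD, set per campaign, cut at about 25% in these data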;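 also: 0% = DMSO with enzyme and 100% = buffer with substrate but no TDP2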
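test system = human TDP2 enzyme | input = TDP2 enzyme at 120 nM final | medium = 50 mM Tris-HCl pH 7.5 with Mg2+, KCl, DTT, BSA | also added = T5PNP substrate, 5 mM | times = 2 h at 37 °C | technique = epi absorbance | benchmarks = high control without enzyme, low control DMSO plus TDP2 | replication = each compound tested once, singlicate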
The depositor's hits bear a star.

Results for O=[N+]([O-])c1cc(O)c2ncccc2c1 ?
CTSL1 counter: 11.2; PAD4 FP inh: -18.2; PRMT1 FP inh: 5.2; GSTO1 inh: 36.7*; TDP2 absorb: -4.8

What do the screens show for `COc1ccc(OC)c(CN2C(=O)CCCC2(C)c2nnnn2C2CCCC2)c1` (stereo unspecified)?
PRMT1 FP inh: -5.0; TDP2 absorb: -2.0

Results for O=C(NCCc1c[nH]c2ccccc12)OCc1cn(Cc2cccc(C(F)(F)F)c2)nn1 ?
PRMT1 FP inh: -1.6; TDP2 absorb: 10.1

How did CC(C)CNS(=O)(=O)CC1NCc2cc3c(cc21)OCO3 (stereo unspecified) do in these assays?
PRMT1 FP inh: 5.2; TDP2 absorb: -0.2

What do the screens show for `Cn1nnc2sc3c(c2c1=O)CCCC3`?
CTSL1 counter: 2.2; PAD4 FP inh: -0.8; PRMT1 FP inh: 22.4*; GSTO1 inh: -0.4; TDP2 absorb: -5.8

How did CCCCCN1CCCCC(NC(=O)c2cccc(C(F)(F)F)c2)C1=O (stereo unspecified) do in these assays?
PRMT1 FP inh: -7.1; TDP2 absorb: 16.0

Results for CC(NC(=O)Cn1ncc(Cl)c(Cl)c1=O)C12CC3CC(CC(C3)C1)C2 (stereo unspecified) ?
CTSL1 counter: -3.2; PAD4 FP inh: 5.0; GSTO1 inh: 36.5*

How did Cc1ccccc1CN1CCCCC(NC(=O)Nc2ccccc2)C1=O (stereo unspecified) do in these assays?
PRMT1 FP inh: 0.6; TDP2 absorb: 5.6

What do the screens show for `Cc1ccc(Cn2cc(CN(C(C)(C)C)S(=O)(=O)c3ccc(F)cc3Br)nn2)cc1`?
PRMT1 FP inh: -1.1; TDP2 absorb: -0.5

How did CC1CCN(C2=C(NS(=O)(=O)c3ccccc3)C(=O)c3ccccc3C2=O)CC1 do in these assays?
CTSL1 counter: -3.2; PAD4 FP inh: -6.0; PRMT1 FP inh: -9.3; GSTO1 inh: 35.4*; TDP2 absorb: -0.2

Results for Cc1ccc(C(=O)Sc2cccccc2=O)cc1 ?
CTSL1 counter: -4.2; PAD4 FP inh: 0.9; PRMT1 FP inh: 45.4*; GSTO1 inh: 37.0*; TDP2 absorb: 8.4

Results for Cc1ccc2nc(-c3ccco3)c(Cc3ccccc3)n2c1 ?
PRMT1 FP inh: 19.4; TDP2 absorb: 2.4

Results for O=C(Nc1ccc2[nH]c3c(c2c1)CCCC3)c1ccco1 ?
CTSL1 counter: 4.2; PAD4 FP inh: -2.4; PRMT1 FP inh: 2.7; GSTO1 inh: 34.9*; TDP2 absorb: -3.5

Results for O=[N+]([O-])c1cc2cccnc2c2ncccc12 ?
CTSL1 counter: 7.2; PAD4 FP inh: -7.1; PRMT1 FP inh: -1.1; GSTO1 inh: 14.7; TDP2 absorb: -2.8

Results for CCOC(=O)N1CCN(CCC(=O)c2ccc(OC)cc2)CC1 ?
CTSL1 counter: 2.0; PAD4 FP inh: -3.9; PRMT1 FP inh: 21.4*; GSTO1 inh: 0.4; TDP2 absorb: -12.8

Results for COc1ccc(COC(=O)c2cccc(S(=O)(=O)N3CCN(C(C)=O)CC3)c2)cc1 ?
CTSL1 counter: 11.8; PAD4 FP inh: 2.2; PRMT1 FP inh: -1.5; GSTO1 inh: 10.4; TDP2 absorb: -1.5

Results for Cc1c(Cl)cccc1NC(=O)CSc1nncn1-c1ccccn1 ?
CTSL1 counter: 0.3; PAD4 FP inh: -2.5; PRMT1 FP inh: 24.5*; GSTO1 inh: -1.8; TDP2 absorb: -19.3

What do the screens show for `O=S1(=O)c2ccc(N3CCCC3)cc2Oc2ccccc2CN1Cc1cn(Cc2ccc(C(F)(F)F)cc2)nn1`?
PRMT1 FP inh: -4.1; TDP2 absorb: 8.6

How did CN(C)C(=O)NCCCC#Cc1ccccc1 do in these assays?
PRMT1 FP inh: 1.6; TDP2 absorb: -10.1

How did COC(=O)NC(NS(=O)(=O)c1ccccc1)(C(=O)OC)C(F)(F)F (stereo unspecified) do in these assays?
CTSL1 counter: 2.5; PAD4 FP inh: -1.0; PRMT1 FP inh: -2.0; GSTO1 inh: 36.1*; TDP2 absorb: 1.1

Results for Cc1c(O)nc(SCC(=O)Nc2ccc3c4c(cccc24)CC3)n(-c2ccc(F)cc2)c1=O ?
CTSL1 counter: -0.2; PAD4 FP inh: 2.4; PRMT1 FP inh: 24.6*; GSTO1 inh: 9.8; TDP2 absorb: 0.6

How did O=C(Nc1nc(-c2ccccn2)cs1)c1ccc(Cl)s1 do in these assays?
CTSL1 counter: 1.2; PAD4 FP inh: -1.1; PRMT1 FP inh: -8.4; GSTO1 inh: 44.5*; TDP2 absorb: 7.9

What do the screens show for `O=C(Nc1nc(Cc2ccccc2)c(-c2ccccc2)n1Cc1ccccc1)c1ccccc1`?
PRMT1 FP inh: -0.5; TDP2 absorb: 3.8

How did CCCCCCCCNS(=O)(=O)/C=C/c1ccccc1CNC(=O)OC(C)(C)C do in these assays?
PRMT1 FP inh: 1.4; TDP2 absorb: -2.5

What do the screens show for `CCn1c(COc2cccc(C)c2)nnc1SCC(=O)CC(=O)Nc1ccccc1OC`?
CTSL1 counter: 17.1*; PAD4 FP inh: 0.7; PRMT1 FP inh: -1.6; GSTO1 inh: -4.1; TDP2 absorb: 2.9

Results for CCN(C(=O)c1ccco1)c1nc(CC(=O)Nc2ccc(Cl)cc2)cs1 ?
CTSL1 counter: -2.8; PAD4 FP inh: -1.3; PRMT1 FP inh: 5.8; GSTO1 inh: -0.8; TDP2 absorb: -0.3

What do the screens show for `CC1CCN(S(=O)(=O)c2ccc3c4c2CC(=O)N4CC(C)S3)CC1` (stereo unspecified)?
CTSL1 counter: 31.3*; PAD4 FP inh: -4.9; PRMT1 FP inh: -3.4; GSTO1 inh: 27.5; TDP2 absorb: 5.2

What do the screens show for `O=C(CCl)c1ccc2c(c1)CCN2C(=O)C1CC1`?
CTSL1 counter: 13.2; PAD4 FP inh: -2.7; GSTO1 inh: 57.4*

Results for COc1ccc(N2CCN(CCCNC(=O)Cc3ccc(C(F)(F)F)cc3)CC2)cc1 ?
PRMT1 FP inh: -4.5; TDP2 absorb: 7.2

Results for NNC(=O)Nc1cccc(C(F)(F)F)c1 ?
CTSL1 counter: -1.0; PAD4 FP inh: 1.7; PRMT1 FP inh: 7.7; GSTO1 inh: -2.2; TDP2 absorb: -1.8

How did Cc1cccc(OC(=O)NCCOC(=O)N(O)c2ccc(Cl)cc2)c1 do in these assays?
CTSL1 counter: 19.3*; PAD4 FP inh: 0.5; PRMT1 FP inh: -0.5; GSTO1 inh: 4.4; TDP2 absorb: -4.2

Results for Cc1cc(C)c(S(=O)(=O)c2ccc(Cl)cc2)c(Cl)n1 ?
CTSL1 counter: 0.5; PAD4 FP inh: -2.5; PRMT1 FP inh: 1.3; GSTO1 inh: 6.7; TDP2 absorb: 3.2
